Experimental data taken from ChEMBL document CHEMBL1156315, “Discovery of a novel sulfonamide-pyrazolopiperidine series as potent and efficacious gamma-secretase inhibitors” (Bioorg Med Chem Lett, 2010).

What was measured:
[1] = target: Gamma-secretase (Homo sapiens) (UniProt Q96BI3+Q9NZ42+Q8WW43+P49768+Q92542+P49810); assay: Inhibition of gamma-secretase-mediated APP cleavage in human SNC cells by ELISA; format: cell-based
Gamma-secretase [2] = assay: Inhibition of gamma-secretase-mediated notch cleavage in human SNC cells by ELISA; format: cell-based
[3] = (§1) Metabolic stability in human liver microsomes assessed as compound remaining after 30 mins in presence of 1 mM NADPH; format: ADME, Microsome; conditions: liver microsomes, read-out: Stability
How it was run: (§2)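 Liver microsomes (0.5 mg protein) in phosphate buffer with 1 mM NADPH, incubated 30 min at 37 °C; read-out is the percentage of parent compound remaining.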

Gamma-secretase [4] = assay: Inhibition of gamma-secretase-mediated APP cleavage in human IMR-32 cells assessed as amyloid beta40 level after 2 hrs by ELISA; format: cell-based
Gamma-secretase [5] = assay: Inhibition of gamma-secretase-mediated notch cleavage in human IMR-32 cells after 2 hrs by ELISA; format: cell-based
[6] = (§3) Metabolic stability in human liver microsomes assessed as compound remaining after 30 mins in presence of 1 mM UDPGA, 100 mM MgCl2 and 25 ug/ml alamethacin; format: ADME, Microsome; conditions: liver microsomes, read-out: Stability
How it was run: (§4)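 Glucuronidation conditions: liver microsomes (0.5 mg protein) in phosphate buffer with 1 mM UDPGA, 100 mM MgCl₂ and alamethacin, 30 min at 37 °C; the percentage of compound remaining is reported.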

Liver microsomes [7] = assay: as §3; format: ADME, Microsome; conditions: microsomes, 0.5 h; how it was run: as §4
Liver microsomes [8] = assay: as §1; format: ADME, Microsome; conditions: microsomes, 0.5 h; how it was run: as §2
[9] = Ratio of drug level in FVB mouse brain to plasma; format: ADME, cell-free
How it was run: (§5)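 Wild-type FVB mice received a single 5 mg/kg oral dose. Brain Aβ40 reduction and the brain/plasma compound ratio were determined 3 h post-dose.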

Mus musculus = assay: Neuroprotective activity in FVB mouse brain assessed as reduction in amyloid beta 40 level at 5 mg/kg, po after 3 hrs; format: functional; design: scale not given: the % may be the effect or the level left; how it was run: as §5

Row | SMILES | ED50 [1] [nM] | IC50 (Gamma-secretase [2]) [nM] | remaining at 0.5 h [3] [%] | IC50 (Gamma-secretase [4]) [nM] | IC50 (Gamma-secretase [5]) [nM] | remaining at 0.5 h [6] [%] | Stability (Liver microsomes [7]) [%] | Stability (Liver microsomes [8]) [%] | Kp [9] | Activity (Mus musculus) [%]
1 | O=S(=O)(c1ccc(Cl)cc1)N1CCc2n[nH]cc2C1CO (stereo not drawn) | 3130 | > 40000 | 84 | 557 | 8660 |  |  |  |  | 
2 | O=S(=O)(c1ccc(Cl)cc1)N1CCCCC1 |  |  |  | > 30000 |  |  |  |  |  | 
3 | O=S(=O)(c1ccc(Cl)cc1)N1Cc2c[nH]nc2CC1c1cncnc1 (stereo not drawn) | 400 | > 40000 | 67 | 536 | 10400 | 70 |  |  |  | 
4 | O=S(=O)(c1ccc(Cl)cc1)N1CCc2[nH]ncc2C1c1cncnc1 (stereo not drawn) |  | 2310 | 50 | 12 | 120 | 85 |  |  |  | 
5 | CCOC(=O)C1c2c[nH]nc2CCN1S(=O)(=O)c1ccc(Cl)cc1 (stereo not drawn) | 137 | 10300 | 1 | 10.2 | 204 | 1 |  |  |  | 
6 | CCOC(=O)C1Cc2n[nH]cc2CN1S(=O)(=O)c1ccc(Cl)cc1 (stereo not drawn) | 1420 | > 40000 | 8 | 431 | 5850 |  |  |  |  | 
7 | O=S(=O)(c1ccc(Cl)cc1)N1Cc2c[nH]nc2CC1c1ccccc1 (stereo not drawn) | 55.3 | 6510 | 5 | 7.7 | 598 | 8 |  |  |  | 
8 | CC[C@H]1Cc2n[nH]cc2[C@@H](CC)N1S(=O)(=O)c1ccc(Cl)cc1.Cl |  | 6850 |  | 62.6 |  |  | 1 | 0 |  | 
9 | C[C@@H]1CCC[C@H](C)N1S(=O)(=O)c1ccc(Cl)cc1 |  |  |  | 1000 |  |  |  |  |  | 
10 | O=S(=O)(c1ccc(Cl)cc1)N1CCc2n[nH]cc2C1c1cncnc1 (stereo not drawn) | 47.1 |  |  |  |  |  |  |  |  | 
11 | CC[C@H]1Cc2n[nH]cc2[C@@H](c2ccc(Cl)cc2)N1S(=O)(=O)c1ccc(Cl)cc1 (racemic) | 16.7 | 1570 | 10 | 3.7 | 75.5 | 31 |  |  |  | 
12 | CC[C@@H]1c2c[nH]nc2C[C@H](c2ccc(Cl)cc2)N1S(=O)(=O)c1ccc(Cl)cc1 (racemic) | 182 | 15500 | 4 | 22.4 | 126 | 25 |  |  |  | 
13 | O=S(=O)(c1ccc(Cl)cc1)N1Cc2c[nH]nc2CC1Cc1ccccc1 (racemic) | 340 | 16600 | 3 | 80.9 | 1550 |  |  |  |  | 
14 | CN(C)C(=O)OCC1c2c[nH]nc2CCN1S(=O)(=O)c1ccc(Cl)cc1 (racemic) | 5320 | > 40000 | 15 | 350 | 8250 | 59 |  |  |  | 
15 | CC[C@H]1Cc2n[nH]cc2CN1S(=O)(=O)c1ccc(Cl)cc1 (racemic) | 19 | 736 | 18 | 1.01 | 15.3 |  |  |  |  | 
16 | CC1CCCCN1S(=O)(=O)c1ccc(Cl)cc1 (racemic) |  |  |  | 8280 |  |  |  |  |  | 

Row | SMILES | ED50 [1] [nM] | IC50 (Gamma-secretase [2]) [nM] | remaining at 0.5 h [3] [%] | IC50 (Gamma-secretase [4]) [nM] | IC50 (Gamma-secretase [5]) [nM] | remaining at 0.5 h [6] [%] | Stability (Liver microsomes [7]) [%] | Stability (Liver microsomes [8]) [%] | Kp [9] | Activity (Mus musculus) [%]
17 | CCC1CCCCN1S(=O)(=O)c1ccc(Cl)cc1 (racemic) |  |  |  | 2000 |  |  |  |  |  | 
18 | CCCC1CCCCN1S(=O)(=O)c1ccc(Cl)cc1 (racemic) |  |  |  | 1700 |  |  |  |  |  | 
19 | O=S(=O)(c1ccc(Cl)cc1)N1CCCCC1c1ccccc1 (racemic) |  |  |  | 760 |  |  |  |  |  | 
20 | CC(C)C1Cc2n[nH]cc2CN1S(=O)(=O)c1ccc(Cl)cc1 (racemic) | 86 | 6760 | 5 | 16.1 | 87 |  |  |  |  | 
21 | O=S(=O)(c1ccc(Cl)cc1)N1Cc2c[nH]nc2CC1c1nccs1 (racemic) | 1270 | 33600 | 54 | 244 | 5750 | 8 |  |  |  | 
22 | O=S(=O)(c1ccc(Cl)cc1)N1CCc2n[nH]cc2C1c1nccs1 (racemic) | 139 | 6530 | 57 | 29.1 | 858 |  |  |  |  | 
23 | O=S(=O)(c1ccc(Cl)cc1)N1Cc2cn[nH]c2CC1c1ccc(Cl)cc1 (racemic) |  | 2590 | 12 | 3.4 | 311 | 33 |  |  |  | 
24 | O=S(=O)(c1ccc(Cl)cc1)N1Cc2cn[nH]c2CC1c1ccc(F)cc1 (racemic) |  | 5320 | 6 | 5.4 | 481 |  |  |  |  | 
25 | O=S(=O)(c1ccc(Cl)cc1)N1Cc2cn[nH]c2CC1c1cccc(F)c1 (racemic) |  | 11400 | 14 | 8.3 | 662 | 0 |  |  |  | 
26 | O=S(=O)(c1ccc(Cl)cc1)N1Cc2c[nH]nc2CC1c1cc(F)cc(F)c1 (racemic) | 60.1 | 14100 | 3 | 9.7 | 776 | 0 |  |  |  | 
27 | CC[C@H]1Cc2n[nH]cc2[C@@H](CC)N1S(=O)(=O)c1ccc(Cl)cc1 (racemic) | 1.27 |  |  |  |  |  |  |  |  | 
28 | O=S(=O)(c1ccc(Cl)cc1)N1Cc2c[nH]nc2CC1c1ccc(Cl)cc1 (racemic) | 17.5 |  |  |  |  |  |  |  |  | 
29 | O=S(=O)(c1ccc(Cl)cc1)N1Cc2c[nH]nc2CC1c1ccc(F)cc1 (racemic) | 28 |  |  |  |  |  |  |  |  | 
30 | O=S(=O)(c1ccc(Cl)cc1)N1Cc2c[nH]nc2CC1c1cccc(F)c1 (racemic) | 47.1 |  |  |  |  |  |  |  |  | 
31 | CC[C@H]1Cc2n[nH]cc2[C@@H](CC)N1S(=O)(=O)c1ccc(Cl)cc1 (racemic) [ENT A] |  | 123 |  | 0.48 | 5 | 2 |  | 1 |  | 
32 | CC[C@H]1Cc2n[nH]cc2[C@@H](CC)N1S(=O)(=O)c1ccc(Cl)cc1 [ENT A] |  | 70 |  | 0.35 | 5.8 |  | 1 |  | 0.8 | 25
